Data on 1 compound can be found in ChEMBL document CHEMBL4251598, “Development of novel bis-pyrazole derivatives as antitumor agents with potent apoptosis induction effects and DNA damage” (Eur J Med Chem, 2018).

Active and inactive are the calls of the source.

The test system of series [1] is SMMC-7721. In words: Antiproliferative activity against human SMMC7721 cells after 72 hrs by MTT assay. In kind it is functional, cell-based. The conditions noted are these: SMMC-7721, 72 h. In outline: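 Cells in DMEM with 10% FBS, 10^4 cells/mL, adhered overnight at 37 °C, 5% CO2. Treated in triplicate with a range of concentrations for 72 h. MTT (5 mg/mL solution) added for the last 4 h, formazan dissolved in DMSO, absorbance read at 570 nm. IC50 calculated from percent inhibition. Mean ± SD of three independent experiments.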

In series [2] the test system is HCT-116. In words: Potency index, ratio of ADM IC50 to compound IC50 for human HCT116 cells. In kind it is functional.
For series [3], the system named is SMMC-7721. In words: Induction of apoptosis in human SMMC7721 cells assessed as apoptotic cells at 0.8 uM after 72 hrs by FITC-Annexin-V/7AAD/propidium iodide staining based flow cytometry relative to control. The series is classed as functional. In outline:
(§1)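 SMMC-7721 cells cultured overnight, then treated in triplicate with 0.2, 0.8 or 3.2 μM, vehicle, or ADM (3.2 μM) for 72 h. Stained with annexin V and PI (methods section: APC-annexin V/7-AAD) for 15 min at room temperature. Mean ± SD of three independent experiments.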
For orientation: Flow cytometry measures light scatter and fluorescence of single cells or particles in a stream.

Series [4] concerns SMMC-7721. In words: Induction of apoptosis in human SMMC7721 cells assessed as apoptotic cells at 3.2 uM after 72 hrs by FITC-Annexin-V/7AAD/propidium iodide staining based flow cytometry relative to control. The series is classed as functional. In outline:
as §1

Series [5] relates to SMMC-7721. Put plainly: Induction of apoptosis in human SMMC7721 cells assessed as increase in cleaved caspase-3 expression at 3.2 uM after 72 hrs by Western blot analysis relative to control. In kind it is functional, cell-based. A digest of the protocol:
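Sub-confluent SMMC-7721 cells treated with vehicle, compound or ADM at indicated concentrations for 72 h. Lysed on ice in NP-40/deoxycholate/SDS buffer with PMSF and leupeptin. Up to 50 µg protein run on SDS-PAGE, transferred to PVDF and probed with specific antibodies; ECL detection. Bands quantified by densitometry relative to β-actin, mean ± SD of three experiments.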
For orientation: In western blotting, separated proteins are transferred to a membrane and probed.

Series [6] relates to SMMC-7721. Put plainly: Induction of DNA double stranded breaks in human SMMC7721 cells assessed as increase in H2AX phosphorylation at S139 after 72 hrs by Western blot analysis. The series is classed as functional, cell-based. In outline: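 SMMC-7721 cells treated with vehicle, compound at 0.2, 0.8 or 3.2 μM, or ADM for 72 h. Lysates immunoblotted for H2AX pS139, p-p53 (Ser15), total p53 and β-actin, with ECL detection. Signals quantified by densitometry relative to β-actin, mean ± SD of three experiments.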

Series [7] is described as follows: Acute toxicity in ICR mouse assessed as survival at 390.6 mg/kg, ip measured on day 14. In kind it is organism-based. As to conditions: in vivo. A digest of the protocol:
(§2)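 Female ICR mice, 10 per group, single intraperitoneal injection at 488.3, 390.6, 312.5, 250 or 200 mg/kg, or vehicle control. Survival, eating, drinking, body weight and activity were monitored for up to 14 days after dosing. MTD was defined as the highest dose giving no drug-related moribund state or death, with temporary body-weight loss within 20%. LD50 was calculated from mortality.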

The nature of series [8]: Acute toxicity in ICR mouse assessed as survival at 312.5 mg/kg, ip measured on day 14. As to conditions: in vivo. The series is classed as organism-based. A digest of the protocol: as §2
The test system of series [9] is SMMC-7721. In words: Antitumor activity against human SMMC7721 cells xenografted in BALB/c mouse assessed as tumor growth inhibition at 15 mg/kg, ip measured after 19 days relative to control. In kind it is functional. As to conditions: SMMC-7721, ip, 456 h, read-out: TGI. A digest of the protocol: (§3)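 Female BALB/c nude mice, 5-6 weeks old, inoculated subcutaneously with 10^6 SMMC-7721 cells. At 50-100 mm³ tumours, mice were randomized to ip compound (15 or 30 mg/kg), ADM (15 mg/kg) or vehicle, n = 6 per group. Caliper volume ½(L×W²) measured every 3 days to day 19, with body weight monitored. Tumours excised and weighed at the end.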
(A xenograft is tissue or cells of one species grown in another, often human tumour cells in immunodeficient mice.)

Series [10] relates to Mus musculus. In words: Toxicity in BALB/c mouse xenografted with human SMMC7721 cells assessed as effect on body weight at 15 to 30 mg/kg, ip measured after 19 days. The series is classed as organism-based. The conditions noted are these: in vivo, 456 h. A digest of the protocol: as §3
For series [11], the system named is SMMC-7721. Put plainly: Antitumor activity against human SMMC7721 cells xenografted in ip dosed BALB/c mouse assessed as tumor growth inhibition measured every 3 days up to 19 days post dose. The series is classed as functional, organism-based. A digest of the protocol: as §3
Series [12] deals with SMMC-7721. In words: Potency index, ratio of 5-FU IC50 to compound IC50 for human SMMC7721 cells. In kind it is functional.
Series [13] has as its system HCT-116. In words: Potency index, ratio of 5-FU IC50 to compound IC50 for human HCT116 cells. In kind it is functional.
A short description of series [14]: Acute toxicity in ICR mouse at 200 to 488.3 mg/kg, ip. The series is classed as organism-based. As to conditions: in vivo. A digest of the protocol: as §2
In series [15] the test system is Mus musculus. In words: Acute toxicity in ICR mouse assessed as effect on drinking behaviour at 200 mg/kg, ip measured up to 14 days post dose. In kind it is organism-based. The conditions noted are these: in vivo, 336 h. In outline: as §2
For series [16], the system named is Mus musculus. In words: Acute toxicity in ICR mouse assessed as mouse mortality level at 200 to 488.3 mg/kg, ip measured at 1 to 4 hrs post dose. The conditions noted are these: in vivo. In kind it is organism-based. A digest of the protocol:
as §2

A word on the IC50: it is the concentration that gives 50% inhibition. Low readings indicate higher potency, high ones lower potency. As a reminder, the LD50 is the dose at which mortality reaches 50%. A high value points to a less toxic substance. `COc1ccc(Oc2c(/C=N\OCc3c(Cl)c(-c4ccc(Cl)cc4)nn3C)c(C)nn2C)cc1`: the IC50 in the series with SMMC-7721 [1] was 760 nM. The “Ratio IC50” value with HCT-116 [2] is given as 2 - 3; in the series on SMMC-7721 [12] it was 17 - 50; with HCT-116 [13] it was 17 - 50. The Activity is 49.2% with SMMC-7721 [3]; 63.2% in the series on SMMC-7721 [4]; “Dose-dependent effect” in the series with SMMC-7721 [6]; “Non-Toxic” in the series on Mus musculus [10]; “Non-Toxic” in the series on Mus musculus [15]; “Non-Toxic” with Mus musculus [16]. Moreover, the outcome in the series on SMMC-7721 [5] was Active. For the same compound, the survival at 14 day in [7] amounted to 40%; in [8], 60%. Also, the inhibition in vivo at 15 mg/kg with SMMC-7721 [9] was 44%. Further, the TGI result with SMMC-7721 [11] was “Dose-dependent effect”. This compound displayed a median lethal dose (LD50) in series [14] of 350 mg/kg.
